Assay outcomes deposited in PubChem BioAssay by Sanford-Burnham Center for Chemical Genomics.
A selection: hits, their analogues and other compounds. The true share with any hit is near 1.7%.
Scp-1 inhibitor: Scp-1 (human) phosphatase inhibition. 340,000 compounds, 0.88% hits. Q9GZU7. inhibition, % at 20 µM. Recombinant Scp1, phosphopeptide, malachite green phosphate absorbance;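 active = inhibition above about 50% at 20 µM, limit read from the data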;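 note: plate controls were DMSO wells with enzyme for no effect and wells lacking enzyme for full effect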
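System: SCP-1 catalytic domain; Reagent: Phospho 17-mer peptide substrate; Doses: one concentration, 20 µM, with 1.0% DMSO; Incubation: 45 min room-temperature reaction, 5 min colour, 30 min stabiliser; Signal: Phosphate-binding colour reagent, absorbance read at 630 nm.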
SUMO1 PPI mod: SUMO1-SIM interaction modulation | SUMO1 binding to a labelled peptide, TR-FRET, 1 h | AID 602429 | P63165 | inhibition, % at 20 µM | 360,000 compounds, 0.33% hits; in the data active = inhibition above about 37%
Target sequence (P63165 whole entry, looked up): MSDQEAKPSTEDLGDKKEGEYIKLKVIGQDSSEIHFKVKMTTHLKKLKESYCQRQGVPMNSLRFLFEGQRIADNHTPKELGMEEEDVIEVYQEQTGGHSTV
STEP inh: blocks human striatal-enriched tyrosine phosphatase; recombinant STEP, OMFP fluorogenic substrate, fluorescence; 360,000 compounds, 0.25% hits; inhibition, % at 20 µM;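 active = inhibition at 20 µM, scaled per plate between control wells, above about 37%, limit read from the data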;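 note: 0% = DMSO with enzyme and substrate and 100% = substrate only without enzyme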
Target sequence (P54829 whole entry, looked up): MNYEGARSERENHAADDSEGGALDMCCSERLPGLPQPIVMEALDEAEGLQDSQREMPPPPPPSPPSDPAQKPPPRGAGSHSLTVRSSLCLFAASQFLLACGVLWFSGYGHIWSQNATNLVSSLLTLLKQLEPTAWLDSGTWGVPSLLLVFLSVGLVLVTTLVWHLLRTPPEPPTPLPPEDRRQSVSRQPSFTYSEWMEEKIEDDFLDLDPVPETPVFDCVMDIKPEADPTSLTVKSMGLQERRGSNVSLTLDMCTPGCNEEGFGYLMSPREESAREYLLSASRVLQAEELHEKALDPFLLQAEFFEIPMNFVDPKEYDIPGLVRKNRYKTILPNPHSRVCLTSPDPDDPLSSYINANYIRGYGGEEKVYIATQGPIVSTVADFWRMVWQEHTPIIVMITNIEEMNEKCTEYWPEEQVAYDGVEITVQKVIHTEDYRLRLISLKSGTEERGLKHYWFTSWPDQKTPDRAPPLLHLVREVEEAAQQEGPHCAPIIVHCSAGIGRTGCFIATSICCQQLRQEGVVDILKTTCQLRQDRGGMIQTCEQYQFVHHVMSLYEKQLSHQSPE
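Assay system: isolated STEP enzyme. Buffer or medium: pH 6.0 Bis-Tris with DTT and Tween 20. Also added: fluorogenic phosphatase substrate OMFP at 25 µM final. Dosing: 20 µM, 1% DMSO. Timing: 20 min reaction, room temperature, in the dark. Measured by: fluorescence intensity, excitation 480 nm, emission 540 nm. Evaluation: normalized % inhibition.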
LMPTP block: LMPTP (human) inhibition; AID 651560; inhibition, % at 20 µM; 360,000 compounds, 0.22% hits; P24666; recombinant LMPTP-A, OMFP fluorogenic substrate, fluorescence intensity;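 active = compounds that cut the enzyme signal by at least half of the control window in the single-dose screen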;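 note: plate controls were DMSO wells with enzyme plus substrate for no effect and substrate without enzyme for full effect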
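Assay system: LMPTP-A phosphatase enzyme | Input: 0.625 nM enzyme | Also added: Fluorogenic phosphatase substrate OMFP at 400 µM final | Compound dosing: One test concentration per compound, 20 µM, with 3% DMSO overall | Schedule: 50 min enzyme reaction at room temperature, protected from light | Signal: Fluorescence intensity | Benchmarks: no-enzyme and uninhibited controls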
DNMT1 inh: blocks human DNA methyltransferase DNMT1; P26358; DNMT1 molecular beacon, Hinp1I cleavage, fluorescence; inhibition (reported as % activation of signal), % at 10 µM; 360,000 compounds, 0.83% hits; in the data active = inhibition above about 50%
Scp1 confirm: Scp-1 (human) inhibition, single-dose confirmed; shares compounds with Scp-1 inhibitor; 2,500 compounds, 61% hits; inhibition, % at 20 µM; recombinant SCP-1 catalytic domain, phosphate release, malachite green absorbance;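 note: plate controls were DMSO with enzyme for no effect and buffer wells lacking enzyme for full effect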
MG interference: interferes with malachite green readout, flagging false Scp-1 hits; AID 540313; shares compounds with Scp-1 inhibitor; 2,500 tested, under 10 active; apparent inhibition (interference), % at 20 µM; Colorimetric interference counterscreen, malachite green absorbance 630 nm;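 note: compounds added after enzyme reaction finished so only phosphate colour detection is probed; plate controls were DMSO wells with completed Scp-1 reaction for no effect and substrate wells lacking enzyme for full effect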
Scp1 DSF: Scp-1 (human) binding by thermal shift; 1,500 compounds, 25% hits; AID 540329; Recombinant SCP1, Sypro Orange thermal shift Tm; thermal shift relative to vanadate control, % at 40 µM; shares compounds with Scp-1 inhibitor;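 active = substances whose mean melting-temperature shift, as a percentage of the reference inhibitor's shift, reaches about 5.3%, limit read from the data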;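 note: 0% = Tm of DMSO wells and 100% = Tm with sodium orthovanadate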
The depositor's hits bear a star; . = no result shown.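 Rule for the calls, unless noted: active = inhibition of at least 30% at 20 µM; inactive = the rest.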

SMILES	Scp-1 inhibitor	SUMO1 PPI mod	STEP inh	LMPTP block	DNMT1 inh	Scp1 confirm	MG interference	others
O=C(N/N=C/c1ccncc1)c1ccc(NC(=O)c2cccc(Cl)c2)cc1	68*	5	31	10	-11	35*	-16	Scp1 DSF=15*
CCOC(=O)C1CCCN(C(=O)c2ccc(CS(=O)(=O)c3ccc(C)cc3)o2)C1 (configuration not stated)	57*	5	1	0	46	55*	-11	Scp1 DSF=5
CC(=O)c1ccc(OCc2cn(CC(=O)c3ccc(O)cc3)nn2)c(C)c1	.	0	0	0	40	.	.
CN(C)C(=O)c1ccc(Nc2nc(-c3cccs3)nc3ccccc23)cc1	-1	-22	0	10	7	.	.
Cc1ccc(S(=O)(=O)N2CCCCC2)cc1C(=O)OC1CCCCC1=O (configuration not stated)	-6	-3	0	0	-1	.	.
N#Cc1c(N)nc2c(c1N)CC(CO)O2 (configuration not stated)	56*	3	-2	0	0	10	2
CCc1nnc(NC(=O)CCC(=O)N2CCN(C3c4ccccc4-c4ccccc43)CC2)s1	72*	-5	1	0	-2	-21	-12
Cn1nc2c(c1C(=O)O)CCCC2	60*	1	-6	0	41	67*	1	Scp1 DSF=-5
Cc1nn(CCc2nn[nH]n2)c2nc(-c3ccc(Br)cc3)cc(C(F)(F)F)c12	53*	4	26	0	-1	24	-15
CC(=O)OCC1=C(C(=O)O)N2C(=O)C(NC(=O)c3ccc(F)cc3)C2SC1 (configuration not stated)	15	0	0	1	2	.	.
CN1C(=O)/C(=C2\SC(=S)N(CCCCCC(=O)O)C2=O)c2ccccc21	104*	-1	98*	85*	3	68*	-18	Scp1 DSF=3
O=C(CN1C(=O)NC2(CCCC2)C1=O)NCc1cccc(Cl)c1	-2	1	1	1	1	.	.
CCOc1ccc(C2NCCc3cc(OC)c(OC)cc32)cc1OC (configuration not stated)	1	-11	-2	-1	2	.	.
O=C(N/N=C/c1ccco1)c1ccc(NC(=O)c2ccc(Cl)cc2)cc1	77*	5	10	63*	36	40*	-6	Scp1 DSF=0
COc1ccccc1C(C)Nc1nc(-c2cccnc2)nc2ccccc12 (configuration not stated)	61*	15	1	14	-5	-8	-13
Cc1cccc(C)c1-n1nnnc1C1(C)CCC(=O)N1c1ccc(N2CCOCC2)cc1 (configuration not stated)	.	0	.	-3	.	.	.
CCCCN1/C(=C/c2ccc3ccccc3[n+]2CC)Sc2ccccc21	7	-55	0	7	16	.	.
Cn1c(=O)c(C(=O)CN2CC(=O)Nc3ccccc32)c(N)n(Cc2ccccc2)c1=O	-7	2	0	0	2	-7	-11
Cn1nnnc1SCC1=C(C(=O)O)N2C(=O)C(NC(=O)C3CC3c3ccccc3)C2SC1 (configuration not stated)	59*	1	4	-1	27	70*	0	Scp1 DSF=2
CN(C)CC(C)(C)CNS(=O)(=O)c1cccc(Cl)c1Cl	70*	-3	-5	-2	-1	12	-22
COc1ccc(-n2c(C)cc(/C=C/c3nc(O)c([N+](=O)[O-])c(=O)[nH]3)c2C)cc1	66*	9	3	16	44	59*	-18	Scp1 DSF=5
CN(C)CCCNc1nc(-c2ccccc2)nc2ccccc12	-4	-23	1	28	-6	.	.
COCCNc1nc(NCc2ccccc2OC)c2sccc2n1	.	0	0	46	-2	.	.
O=C(NCCN1CCNC1=O)C1CCC(=O)N(Cc2ccccc2F)C1 (configuration not stated)	-7	4	-3	-2	3	-17	-16
Cc1nnc(SCC(=O)Nc2ccc(F)cc2F)n(N)c1=O	-8	2	-1	-1	1	.	.
SMILES	Scp-1 inhibitor	SUMO1 PPI mod	STEP inh	LMPTP block	DNMT1 inh	Scp1 confirm	MG interference	others
CC(Nc1ccc(F)cc1)=[N+](C)CCNS(=O)(=O)c1ccc(Cl)cc1	103*	1	-1	-1	2	89*	-11	Scp1 DSF=-29
O=C(CSc1nnc(-c2ccncc2)n1-c1ccc(F)cc1)NC(=O)NCc1ccco1	89*	0	5	7	68*	64*	-8	Scp1 DSF=-3
O=C1NC(=Nc2ccccc2)S/C1=C\c1cccs1	97*	-1	21	31	2	20	-14
Cc1ccc2c(C(=O)CN3CC(C)CC(C)C3)c(C)[nH]c2c1 (configuration not stated)	.	1	-2	1	-1	.	.
CCN1CC(C)(C)N(C(=O)c2ccccc2)CC1(C)C	2	7	-2	-1	7	.	.
CC(Oc1ccccc1F)C(=O)NNC(=O)Cc1ccc(S(=O)(=O)N2CCOCC2)s1 (configuration not stated)	-10	2	0	0	-1	.	.
CN(c1ccccc1)S(=O)(=O)c1cccc(C(=O)NCC(=O)Nc2ccc(F)c(F)c2F)c1	-9	6	-1	1	0	.	.
O=C(NCCNCc1ccccc1)c1ccco1	70*	-7	10	22	68*	49*	-18	Scp1 DSF=9.6*
CC(=O)c1ccc(NC(=O)CCc2nc3sc4c(c3c(=O)[nH]2)CCCC4)cc1	52*	-1	4	8	17	65*	-21	Scp1 DSF=0
Cc1cc(OCC(=O)NCC(c2ccc(F)cc2)N2CCOCC2)ccc1Cl (configuration not stated)	-8	4	-4	1	0	.	.
C[C@@H]1CN([C@@H](C)CO)S(=O)(=O)c2ccc(Br)cc2O[C@H]1CN(C)C(=O)Cc1cccnc1	.	1	1	-1	3	.	.
COc1cccc(-c2cc(C(=O)NC3CC3)c3ccccc3n2)c1	1	-11	2	0	-2	.	.
